Experimental data: ChEMBL document CHEMBL4732181, “Pyrazolo[3,4-d]pyrimidine-based dual EGFR T790M/HER2 inhibitors: Design, synthesis, structure-activity relationship and biological activity as potential antitumor and anticonvulsant agents” (Eur J Med Chem, 2021)
Blank lines part the entries; values can stand above or below the compound they belong to.

Assays:
WI-38 = experiment: Cytotoxicity against human WI-38 cells assessed as reduction in cell viability after 48 hrs by MTT assay; assay type: cell-based; settings: WI-38, 48 h
Outline: (§1)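 Cells from ATCC grown in DMEM with 10% FBS, insulin and 1% penicillin-streptomycin. Plated at 1.2-1.8 × 10,000 cells/well for 24 h, then exposed to compounds in DMSO vehicle for 48 h. MTT 0.5 mg/ml added for 2 h; absorbance read at 570 nm. Experiments run in triplicate.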

[1] = biological target: T1, Receptor tyrosine-protein kinase erbB-2 (Homo sapiens, UniProt P04626); experiment: Inhibition of HER2 (unknown origin) at 10 uM relative to control
T1 sequence (P04626 whole entry): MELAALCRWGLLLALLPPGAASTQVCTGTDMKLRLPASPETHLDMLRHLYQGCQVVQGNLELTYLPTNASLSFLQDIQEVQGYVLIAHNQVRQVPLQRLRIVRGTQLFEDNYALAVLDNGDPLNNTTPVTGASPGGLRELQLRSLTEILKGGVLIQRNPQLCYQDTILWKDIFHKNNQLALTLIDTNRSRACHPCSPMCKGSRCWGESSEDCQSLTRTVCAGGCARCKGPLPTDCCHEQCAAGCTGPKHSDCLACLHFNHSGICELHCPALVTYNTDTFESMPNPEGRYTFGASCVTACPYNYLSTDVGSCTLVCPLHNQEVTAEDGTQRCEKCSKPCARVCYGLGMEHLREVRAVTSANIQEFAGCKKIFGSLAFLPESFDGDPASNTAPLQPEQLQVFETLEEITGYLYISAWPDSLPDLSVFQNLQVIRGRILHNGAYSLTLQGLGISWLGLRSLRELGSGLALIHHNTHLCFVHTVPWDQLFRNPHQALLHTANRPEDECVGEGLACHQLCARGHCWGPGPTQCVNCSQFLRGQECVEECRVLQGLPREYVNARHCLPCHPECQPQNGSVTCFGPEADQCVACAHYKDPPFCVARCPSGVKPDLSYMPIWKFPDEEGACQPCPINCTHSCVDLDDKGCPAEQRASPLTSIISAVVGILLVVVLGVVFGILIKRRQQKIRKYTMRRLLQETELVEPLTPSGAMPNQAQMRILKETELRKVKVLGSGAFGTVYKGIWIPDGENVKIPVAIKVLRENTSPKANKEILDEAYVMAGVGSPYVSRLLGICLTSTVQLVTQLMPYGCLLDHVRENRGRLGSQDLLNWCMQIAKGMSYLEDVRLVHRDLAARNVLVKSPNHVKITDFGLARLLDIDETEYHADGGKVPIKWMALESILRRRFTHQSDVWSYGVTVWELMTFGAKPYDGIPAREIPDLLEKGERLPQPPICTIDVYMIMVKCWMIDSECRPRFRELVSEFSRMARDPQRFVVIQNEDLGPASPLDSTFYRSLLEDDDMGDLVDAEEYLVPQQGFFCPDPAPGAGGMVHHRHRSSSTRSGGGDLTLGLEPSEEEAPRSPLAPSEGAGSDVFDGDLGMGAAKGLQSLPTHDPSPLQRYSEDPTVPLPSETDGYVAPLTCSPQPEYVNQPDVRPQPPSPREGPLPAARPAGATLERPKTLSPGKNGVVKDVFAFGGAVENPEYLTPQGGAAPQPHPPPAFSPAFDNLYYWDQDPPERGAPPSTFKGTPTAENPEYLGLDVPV
Outline: (§2)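 Cell-free immunoassay kit measuring EGFR T790M/HER2 kinase inhibition. Percent inhibition screened at 10 µM. IC50 obtained from four concentrations (0.01-10 µM) by fitting E(%) = Emax/(1+[I]/ID50) to a dose-response curve. Mean of two independent replicates.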

[2] = biological target: T1, Receptor tyrosine-protein kinase erbB-2; experiment: Inhibition of HER2 (unknown origin); outline: as §2
Mus musculus [3] = experiment: Anticonvulsant activity against mouse model of LiCa/pilocarpine-induced status epilepticus assessed as mean power frequency at 20 mg/kg, po for 10 days by EEG method relative to control; assay type: functional; settings: time 10 day
Outline: (§3)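 Male mice (20-30 g), five per group, dosed orally once daily for 10 days. Status epilepticus was then induced with LiCa (3 mEq/kg i.p.), atropine sulfate (1 mg/kg i.p.) 30 min before pilocarpine, and pilocarpine HCl (300 mg/kg i.p.) 2 h after LiCa. Normal controls received oral distilled water. Comparators were untreated SE, phenytoin and lamotrigine. One-way ANOVA with Tukey post-hoc; mean ± SD.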

Mus musculus [4] = experiment: Anticonvulsant activity against mouse model of LiCa/pilocarpine-induced status epilepticus assessed as spectral edge frequency at 20 mg/kg, po for 10 days by EEG method relative to control; assay type: functional; settings: time 10 day; outline: as §3
Mus musculus [5] = experiment: Anticonvulsant activity against mouse model of LiCa/pilocarpine-induced status epilepticus assessed as total power at 20 mg/kg, po for 10 days by EEG method relative to control; assay type: functional; settings: time 10 day; outline: as §3
Mus musculus [6] = experiment: Anticonvulsant activity against mouse model of LiCa/pilocarpine-induced status epilepticus assessed as amplitude at 20 mg/kg, po for 10 days by EEG method relative to control; assay type: functional; settings: time 10 day; outline: as §3
Mus musculus [7] = experiment: Anticonvulsant activity against mouse model of LiCa/pilocarpine-induced status epilepticus assessed as amplitude density at 20 mg/kg, po for 10 days by EEG method relative to control; assay type: functional; settings: time 10 day; outline: as §3
Mus musculus [8] = experiment: Anticonvulsant activity against mouse model of LiCa/pilocarpine-induced status epilepticus assessed as power pV2 at 20 mg/kg, po for 10 days by EEG method relative to control; assay type: functional; settings: time 10 day; outline: as §3
Mus musculus [9] = experiment: Anticonvulsant activity against mouse model of LiCa/pilocarpine-induced status epilepticus assessed as total power density at 20 mg/kg, po for 10 days by EEG method relative to control; assay type: functional; settings: time 10 day; outline: as §3
Mus musculus [10] = experiment: Anticonvulsant activity against mouse model of LiCa/pilocarpine-induced status epilepticus assessed as delta at 20 mg/kg, po for 10 days by EEG method relative to control; assay type: functional; settings: time 10 day; outline: as §3
Mus musculus [11] = experiment: Anticonvulsant activity against mouse model of LiCa/pilocarpine-induced status epilepticus assessed as theta at 20 mg/kg, po for 10 days by EEG method relative to control; assay type: functional; settings: time 10 day; outline: as §3
Mus musculus [12] = experiment: Anticonvulsant activity against mouse model of LiCa/pilocarpine-induced status epilepticus assessed as alpha at 20 mg/kg, po for 10 days by EEG method relative to control; assay type: functional; settings: time 10 day; outline: as §3
Mus musculus [13] = experiment: Anticonvulsant activity against mouse model of LiCa/pilocarpine-induced status epilepticus assessed as MDA level in brain at 20 mg/kg, po for 10 days by calorimetric method relative to control; assay type: functional; settings: time 10 day; outline: as §3
Mus musculus [14] = experiment: Anticonvulsant activity against mouse model of LiCa/pilocarpine-induced status epilepticus assessed as GSH level in brain at 20 mg/kg, po for 10 days by calorimetric method relative to control; assay type: functional; settings: time 10 day; outline: as §3
Mus musculus [15] = experiment: Anticonvulsant activity against mouse model of LiCa/pilocarpine-induced status epilepticus assessed as GABA level in brain at 20 mg/kg, po for 10 days by ELISA relative to control; assay type: functional; settings: time 10 day; outline: as §3
Mus musculus [16] = experiment: Anticonvulsant activity against mouse model of LiCa/pilocarpine-induced status epilepticus assessed as Glutamate level in brain at 20 mg/kg, po for 10 days by ELISA relative to control; assay type: functional; settings: time 10 day; outline: as §3
[17] = biological target: Epidermal growth factor receptor (Homo sapiens, UniProt P00533, T790M); experiment: Inhibition of EGFR T790M mutant (unknown origin)
Chain of Epidermal growth factor receptor (P00533 25-1210 T790M limits assumed): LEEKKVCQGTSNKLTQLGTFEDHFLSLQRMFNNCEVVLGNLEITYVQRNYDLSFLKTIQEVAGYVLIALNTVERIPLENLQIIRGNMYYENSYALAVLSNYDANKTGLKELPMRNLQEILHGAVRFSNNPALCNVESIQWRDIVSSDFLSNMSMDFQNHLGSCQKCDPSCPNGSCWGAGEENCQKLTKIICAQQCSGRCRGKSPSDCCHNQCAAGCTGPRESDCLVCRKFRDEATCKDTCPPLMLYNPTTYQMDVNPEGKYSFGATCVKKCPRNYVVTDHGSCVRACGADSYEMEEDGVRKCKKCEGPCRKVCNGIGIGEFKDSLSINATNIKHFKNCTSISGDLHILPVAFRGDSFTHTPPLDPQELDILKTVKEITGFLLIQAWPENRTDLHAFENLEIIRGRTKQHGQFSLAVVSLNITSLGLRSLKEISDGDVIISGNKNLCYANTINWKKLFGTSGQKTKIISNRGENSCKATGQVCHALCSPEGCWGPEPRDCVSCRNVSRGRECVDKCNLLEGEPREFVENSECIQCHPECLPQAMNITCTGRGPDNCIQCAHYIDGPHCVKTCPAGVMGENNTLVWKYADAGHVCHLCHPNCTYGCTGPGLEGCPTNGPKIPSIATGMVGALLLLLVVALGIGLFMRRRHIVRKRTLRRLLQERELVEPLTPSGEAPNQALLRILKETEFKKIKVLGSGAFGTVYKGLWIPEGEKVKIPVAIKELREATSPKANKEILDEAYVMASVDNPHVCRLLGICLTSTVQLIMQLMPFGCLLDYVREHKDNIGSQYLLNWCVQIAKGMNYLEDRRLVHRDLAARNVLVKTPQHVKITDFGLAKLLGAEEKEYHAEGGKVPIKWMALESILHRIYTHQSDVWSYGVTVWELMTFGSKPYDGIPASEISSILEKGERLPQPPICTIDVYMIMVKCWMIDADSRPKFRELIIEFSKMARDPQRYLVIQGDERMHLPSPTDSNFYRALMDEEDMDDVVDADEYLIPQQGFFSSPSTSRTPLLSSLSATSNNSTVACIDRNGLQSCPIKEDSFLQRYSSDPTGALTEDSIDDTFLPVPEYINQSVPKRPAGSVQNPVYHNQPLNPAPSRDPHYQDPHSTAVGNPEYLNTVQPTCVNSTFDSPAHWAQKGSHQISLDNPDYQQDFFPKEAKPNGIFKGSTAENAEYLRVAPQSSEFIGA

MCF7 = experiment: Cytotoxicity against human MCF7 cells assessed as reduction in cell viability after 48 hrs by MTT assay; assay type: functional, cell-based; settings: MCF7, 48 h; outline: as §1

- inhibition [1]: 54.5%
- IC50 [2]: 11200 nM
SMILES: Cc1ccc(C2=N/C(=C\c3ccc(Cl)cc3)C(=O)NN2C(=O)c2nc3c(c(C)nn3-c3ccccc3)c(=O)[nH]2)cc1
- IC50 (WI-38): 26.4 nM
- Activity (Mus musculus [3]): -29.47%
- Activity (Mus musculus [4]): -20.49%
- Activity (Mus musculus [5]): 15.45%
- Activity (Mus musculus [6]): 66.22%
- Activity (Mus musculus [7]): 71.73%
- Activity (Mus musculus [8]): 152.01%
- Activity (Mus musculus [9]): 208.36%
- Activity (Mus musculus [10]): 256.83%
- Activity (Mus musculus [11]): 34.92%
- Activity (Mus musculus [12]): 13.75%
- Activity (Mus musculus [13]): -50.74%
- Activity (Mus musculus [14]): 113.22%
- Activity (Mus musculus [15]): 58.15%
- Activity (Mus musculus [16]): -36.07%

- inhibition [1]: 83.6%
- IC50 [17]: 656 nM
- IC50 [2]: 872 nM
SMILES: Cc1nn(-c2ccccc2)c2nc(CC(=O)N3NC(=O)/C(=C\c4ccccc4)N=C3c3ccccc3)[nH]c(=O)c12
- IC50 (WI-38): 47.2 nM
- Activity (Mus musculus [3]): -23.98%
- Activity (Mus musculus [4]): -17.45%
- Activity (Mus musculus [5]): 2.33%
- Activity (Mus musculus [6]): 63.11%
- Activity (Mus musculus [7]): 62.01%
- Activity (Mus musculus [8]): 136.74%
- Activity (Mus musculus [9]): 202.38%
- Activity (Mus musculus [10]): 264.32%
- Activity (Mus musculus [11]): 31.8%
- Activity (Mus musculus [12]): 33.49%
- Activity (Mus musculus [13]): -56.93%
- Activity (Mus musculus [14]): 69.18%
- Activity (Mus musculus [15]): 52.65%
- Activity (Mus musculus [16]): -50.88%

SMILES: Cc1nn(-c2ccccc2)c2nc(C(=O)N3NC(=O)/C(=C/c4ccc(Cl)cc4)N=C3c3ccccc3)[nH]c(=O)c12
- IC50 (MCF7): 44.3 nM
- IC50 (WI-38): 31.8 nM
- Activity (Mus musculus [3]): -27.57%
- Activity (Mus musculus [4]): -17.28%
- Activity (Mus musculus [5]): 19.53%
- Activity (Mus musculus [6]): 76%
- Activity (Mus musculus [7]): 77.2%
- Activity (Mus musculus [8]): 134.23%
- Activity (Mus musculus [9]): 202.67%
- Activity (Mus musculus [10]): 270.93%
- Activity (Mus musculus [11]): 34.07%
- Activity (Mus musculus [12]): 18.91%
- Activity (Mus musculus [13]): -53.49%
- Activity (Mus musculus [14]): 174.47%
- Activity (Mus musculus [15]): 74.77%
- Activity (Mus musculus [16]): -50.65%

SMILES: COc1ccc(/C=C2\N=C(c3ccc(C)cc3)N(C(=O)c3nc4c(c(C)nn4-c4ccccc4)c(=O)[nH]3)NC2=O)cc1
- IC50 (WI-38): 36.8 nM
- Activity (Mus musculus [3]): -32.59%
- Activity (Mus musculus [4]): -18.75%
- Activity (Mus musculus [5]): 18.66%
- Activity (Mus musculus [6]): 79.11%
- Activity (Mus musculus [7]): 56.84%
- Activity (Mus musculus [8]): 198.49%
- Activity (Mus musculus [9]): 222.48%
- Activity (Mus musculus [10]): 295.04%
- Activity (Mus musculus [11]): 32.29%
- Activity (Mus musculus [12]): 4.98%
- Activity (Mus musculus [13]): -46.76%
- Activity (Mus musculus [14]): 98.02%
- Activity (Mus musculus [15]): 79.64%
- Activity (Mus musculus [16]): -67.77%
